For 22 compounds, Activity, Inhibition and ED50 results are on record in ChEMBL document CHEMBL1146274, “Serendipitous discovery of novel imidazolopyrazole scaffold as selective androgen receptor modulators” (2007).

Broadly, the Inhibition is the change of the read-out against control, counted positive when it falls.

Test [1] has as its system Rattus norvegicus. Description: Androgenic activity in castrated immature Sprague-Dawley rat assessed as ventral prostate weight stimulation at 2 mg/day, po by Hersherberger assay. It counts as functional, Prostate gland. The procedure, abridged: (§1)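 Castrated immature male rats were given oral doses once daily for 5 days in 20% cyclodextrin vehicle, n = 3 per group. Ventral prostate weight was normalized to the vehicle control. Percent stimulation was scaled with the vehicle group set to 0% and the testosterone-alone group set to 100%.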

Test [2] is filed under the species Rattus norvegicus. Description: Inhibition of testosterone-enhanced ventral prostate weight in castrated immature Sprague-Dawley rat. Also on record: concentration or dose not given beside the values. The test is classed as functional, Prostate gland. The procedure, abridged: (§2)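 This was an antagonist mode in castrated immature male rats. Animals were dosed orally once daily for 5 days at 2 mg/day in 20% cyclodextrin, together with testosterone propionate 0.1 mg/day (about 1.3 mg/kg) subcutaneously in sesame oil, n = 3 per group. Percent inhibition of prostate weight was scaled with the vehicle group set to 100% and the testosterone-alone group set to 0%.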

In test [3] the test system is Rattus norvegicus. Description: Anabolic activity assessed as stimulation of levator ani muscle weight in castrated immature Sprague-Dawley rat at 2 mg/day, po by Hersherberger assay.
Test [4] relates to Rattus norvegicus. Description: Anabolic activity assessed as stimulation of levator ani muscle weight in sc dosed castrated immature Sprague-Dawley rat by Hersherberger assay. It counts as functional. To be noted: in the assay text read “po dosed” for “sc dosed”. The procedure, abridged: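 Castrated immature male rats received testosterone propionate by subcutaneous injection at the nape of the neck, 5 mg/kg in sesame oil. Levator ani weight was measured as percent stimulation, with the vehicle control set to 0% and the testosterone-alone group set to 100%.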

Test [5] is filed under the species Rattus norvegicus. Description: Androgenic activity in castrated immature Sprague-Dawley rat assessed as ventral prostate weight stimulation at 3 mg/ day by Hersherberger assay. The test is classed as functional, Prostate gland. The procedure, abridged:
as §1

Test [6] relates to Rattus norvegicus. Description: Inhibition of ventral prostate weight in castrated immature Sprague-Dawley rat at 2 mg/day, po. More on the design: scale not given: the % may be the effect or the level left. The test is classed as functional, Prostate gland. The essentials: as §2
Test [7] relates to Rattus norvegicus. The test can be described thus: Anabolic activity assessed as stimulation of levator ani muscle weight in castrated immature Sprague-Dawley rat at 5 mg/day, sc by Hersherberger assay. The test is classed as functional. The essentials: (§3)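 Castrated immature male rats; agent given subcutaneously by injection at the nape of the neck in sesame oil. Compounds in the same table were dosed once daily for 5 days with N = 3/group. Tissue weight is expressed as percent stimulation, with the vehicle-treated control set to 0% and the testosterone-alone control set to 100%.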

Test [8] deals with Rattus norvegicus. The test can be described thus: Androgenic activity in castrated immature Sprague-Dawley rat assessed as ventral prostate weight stimulation at 5 mg/day, sc by Hersherberger assay. It counts as functional, Prostate gland. The procedure, abridged:
as §3

For `CCN/C(=N\c1ccc(C#N)c(C(F)(F)F)c1)C1(C)CC(C(F)(F)F)=NN1` (centres undefined), the Activity with Rattus norvegicus [1] is listed as below 10%; with Rattus norvegicus [3], 50%. For the same compound, the Inhibition in the test filed under Rattus norvegicus [2] is on record as 18%.

For the compound `CC1(/C(=N/c2ccc(C#N)c(C(F)(F)F)c2)NS(C)(=O)=O)CC(C(F)(F)F)=NN1` (centres undefined), the Activity in the test on Rattus norvegicus [1] and in the test on Rattus norvegicus [3] was below 10% each time. For the same compound, the Inhibition in the test filed under Rattus norvegicus [2] is listed as below 10%.

Regarding `C[C@@]12CC(C(F)(F)F)=NN1C(N)=N/C2=N\c1ccc(C#N)c(C(F)(F)F)c1`, the Inhibition in the test filed under Rattus norvegicus [2] is on record as below 10%. For the same compound, in the test with Rattus norvegicus [4], the ED50 is reported as 0.85 mg/day. In addition, the results for the Activity in the test filed under Rattus norvegicus [5] and with Rattus norvegicus [3] were 29% and 72%, respectively.

For `CC12CC(c3c(F)c(F)c(F)c(F)c3F)=NN1C(N)=N/C2=N\c1ccc(C#N)c(C(F)(F)F)c1` (centres undefined), the Activity in the test on Rattus norvegicus [1] is below 10%; with Rattus norvegicus [3], 21%. In addition, the Inhibition in the test filed under Rattus norvegicus [2] is below 10%.

Consider `CCN(CC)/C(=N\c1ccc(C#N)c(C(F)(F)F)c1)C1(C)CC(C(F)(F)F)=NN1` (centres undefined), for which the values for the Activity in the test on Rattus norvegicus [1] and with Rattus norvegicus [3] were 22% and 32%, respectively. For the same compound, the Inhibition in the test listed under Rattus norvegicus [2] is reported as below 10%.

For the compound `CC1(/C(N)=N/c2ccc(C#N)c(C(F)(F)F)c2)CC(C(F)(F)F)=NN1` (centres undefined), the figures for the Activity in the test with Rattus norvegicus [1] and in the test with Rattus norvegicus [3] were 39% and 76%, respectively. Further, the Inhibition in the test listed under Rattus norvegicus [2] amounted to 20%.

Consider `CN/C(=N\c1ccc(C#N)c(C(F)(F)F)c1)C1(C)CC(C(F)(F)F)=NN1` (centres undefined), for which the Activity turned out to be 15% in the test on Rattus norvegicus [6] and 17% in the test on Rattus norvegicus [3]. For the same compound, in the test filed under Rattus norvegicus [2], the Inhibition came out at 15%.

For `CCOC(=O)C1=NN2C(N)=N/C(=N\c3ccc(C#N)c(C(F)(F)F)c3)C2(C)C1` (centres undefined), the Activity in the test with Rattus norvegicus [1] and with Rattus norvegicus [3] was below 10% in each case. The Inhibition in the test filed under Rattus norvegicus [2] was below 10%.

For `CCC12CC(C(F)(F)F)=NN1C(N)=N/C2=N\c1ccc(C#N)c(C(F)(F)F)c1` (centres undefined), the Activity in the test on Rattus norvegicus [1] is below 10%; in the test with Rattus norvegicus [3], 16%. Further, the Inhibition in the test listed under Rattus norvegicus [2] is below 10%.

With `CC12CC(C(F)(F)F)=NN1C(NC(=O)C(F)(F)F)=N/C2=N\c1ccc(C#N)c(C(F)(F)F)c1` (centres undefined), the Activity was found to be 55% in the test with Rattus norvegicus [1] and 61% in the test on Rattus norvegicus [3]. For the same compound, in the test listed under Rattus norvegicus [2], the Inhibition worked out at 31%.

As for `CC12CC(C(F)(F)F)=NN1C(N)=N/C2=N\c1ccc(Cl)c(Cl)c1` (centres undefined), the Activity in the test with Rattus norvegicus [1] and with Rattus norvegicus [3] was below 10% each time. Moreover, in the test filed under Rattus norvegicus [2], the Inhibition is listed as 31%.

`CC12CC(C(F)(F)F)=NN1C(N)=N/C2=N\c1ccc(Br)c(C(F)(F)F)c1` (centres undefined): the Activity with Rattus norvegicus [1] and in the test with Rattus norvegicus [3] was below 10% in each case. The Inhibition in the test filed under Rattus norvegicus [2] is below 10%.

Turning to `CC12CC(C(F)(F)F)=NN1C(N)=N/C2=N\c1ccc([N+](=O)[O-])c(C(F)(F)F)c1` (centres undefined), the Activity in the test on Rattus norvegicus [1] and with Rattus norvegicus [3] was below 10% each time. For the same compound, the Inhibition in the test listed under Rattus norvegicus [2] is reported as below 10%.

On to `CC12CC(C(F)(F)F)=NN1C(=N)O/C2=N\c1ccc(C#N)c(C(F)(F)F)c1` (centres undefined), for which the Activity is reported as 55% in the test with Rattus norvegicus [1] and 29% with Rattus norvegicus [3].

As to `CON/C(=N\c1ccc(C#N)c(C(F)(F)F)c1)C1(C)CC(C(F)(F)F)=NN1` (centres undefined), the Activity in the test with Rattus norvegicus [1] was 14%; in the test with Rattus norvegicus [3] it was 23%. Further, the Inhibition in the test filed under Rattus norvegicus [2] is below 10%.

For `CC1(/C(=N/c2ccc(C#N)c(C(F)(F)F)c2)NO)CC(C(F)(F)F)=NN1` (centres undefined), the Activity in the test with Rattus norvegicus [1] and with Rattus norvegicus [3] was below 10% throughout. In the test filed under Rattus norvegicus [2], the Inhibition is given as below 10%.

For `CC12CC=NN1C(N)=N/C2=N\c1ccc(C#N)c(C(F)(F)F)c1` (centres undefined), the Activity in the test on Rattus norvegicus [1] and in the test on Rattus norvegicus [3] was below 10% in each case. Also, the Inhibition in the test filed under Rattus norvegicus [2] is recorded as below 10%.

For the compound `C[C@]12CC(C(F)(F)F)=NN1C(N)=N/C2=N\c1ccc(C#N)c(C(F)(F)F)c1`, the Inhibition in the test listed under Rattus norvegicus [2] worked out at 30%. Also, in the test on Rattus norvegicus [4], the ED50 turned out to be 0.07 mg/day. Further, the Activity in the test filed under Rattus norvegicus [5] came to 36%; with Rattus norvegicus [3], 91%.

With `CCc1c(/N=C2\N=C(N)N3N=C(C(F)(F)F)CC23C)ccc(C#N)c1C(F)(F)F` (centres undefined), the Activity in the test on Rattus norvegicus [1] is reported as below 10%; in the test on Rattus norvegicus [3], 19%. Further, the Inhibition in the test listed under Rattus norvegicus [2] is on record as below 10%.

In the case of `CC1(/C(=N/c2ccc(C#N)c(C(F)(F)F)c2)N2CCCC2)CC(C(F)(F)F)=NN1` (centres undefined), the Activity with Rattus norvegicus [1] and in the test with Rattus norvegicus [3] was below 10% throughout. Further, the Inhibition in the test filed under Rattus norvegicus [2] is on record as below 10%.

Turning to `C[C@](O)(CS(=O)(=O)c1ccc(F)cc1)C(=O)Nc1ccc(C#N)c(C(F)(F)F)c1` [(R)-BICALUTAMIDE], the Inhibition in the test filed under Rattus norvegicus [2] is given as 70%.

Regarding `CCC(=O)O[C@H]1CC[C@H]2[C@@H]3CCC4=CC(=O)CC[C@]4(C)[C@H]3CC[C@]12C` [TESTOSTERONE PROPIONATE], the Activity with Rattus norvegicus [7] and in the test on Rattus norvegicus [8] was 100% in each case.
